Efflux pump mplx: inhibitors of Candida efflux pumps in yeast, primary screen, S. cerevisiae, Nile Red, multiplex. inhibition, % at 10 µM. S. cerevisiae Candida pump triplex. hit rate 0.44% among 330,000. AID 485275, 2010;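 active = plate passing quality check with inhibition over a set limit, or well fluorescence over plate mean plus 4 SD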;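 also: Nile Red retained in pooled yeast measured as flow cytometry median fluorescence; 0% = buffer negative control and 100% = Enniatin B positive control; higher means more Nile Red kept so more efflux inhibition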
Tb MetRS inh: T. brucei MetRS inhibitors, primary screen, biochemical, luminescence | methionyl-tRNA synthetase (Trypanosoma brucei brucei) | purified T. brucei MetRS, ATP depletion, Kinase-Glo luminescence | inhibition, % at 11.9 µM | hit rate 0.4% among 360,000;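 active = inhibition above a per-plate cutoff of the control wells' mean inhibition plus 3 SD, cut at about 5.5% in these data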;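 also: 0% = DMSO wells median and 100% = median of wells with control inhibitor compound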
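Material – parasite MetRS enzyme · Medium – HEPES-MgCl2-KCl buffer plus DTT, spermine, BSA, pyrophosphatase · Reagent – ATP, methionine and E. coli bulk tRNA substrates · Times – 15 min enzyme-compound preincubation, 2 h reaction, 10 min detection, 25 °C · Measured by – luminescence of leftover ATP · Evaluation – percent inhibition relative to median high and low control wells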
SMARCA2 activ: SMARCA2 (BRM) function activators, primary screen, cell-based, luminescence, high throughput | AID 652017, 2013 | MG213 cells, MMTV-luciferase reporter, dexamethasone, overnight | hit rate 1% among 370,000 | activation, % at 9.1 µM; in the data active = activation above about 7.8%;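 also: 0% = vehicle wells and 100% = reference activator wells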
AHR activator: AHR activators, primary screen, cell-based, luminescence, luciferase reporter, human; AHR-responsive luciferase reporter cells; activation, % at 5 µM; hit rate 2.5% among 320,000; in the data active = activation above about 47%;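 also: 0% = vehicle wells and 100% = reference agonist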
Target sequence (P35869 whole entry, looked up): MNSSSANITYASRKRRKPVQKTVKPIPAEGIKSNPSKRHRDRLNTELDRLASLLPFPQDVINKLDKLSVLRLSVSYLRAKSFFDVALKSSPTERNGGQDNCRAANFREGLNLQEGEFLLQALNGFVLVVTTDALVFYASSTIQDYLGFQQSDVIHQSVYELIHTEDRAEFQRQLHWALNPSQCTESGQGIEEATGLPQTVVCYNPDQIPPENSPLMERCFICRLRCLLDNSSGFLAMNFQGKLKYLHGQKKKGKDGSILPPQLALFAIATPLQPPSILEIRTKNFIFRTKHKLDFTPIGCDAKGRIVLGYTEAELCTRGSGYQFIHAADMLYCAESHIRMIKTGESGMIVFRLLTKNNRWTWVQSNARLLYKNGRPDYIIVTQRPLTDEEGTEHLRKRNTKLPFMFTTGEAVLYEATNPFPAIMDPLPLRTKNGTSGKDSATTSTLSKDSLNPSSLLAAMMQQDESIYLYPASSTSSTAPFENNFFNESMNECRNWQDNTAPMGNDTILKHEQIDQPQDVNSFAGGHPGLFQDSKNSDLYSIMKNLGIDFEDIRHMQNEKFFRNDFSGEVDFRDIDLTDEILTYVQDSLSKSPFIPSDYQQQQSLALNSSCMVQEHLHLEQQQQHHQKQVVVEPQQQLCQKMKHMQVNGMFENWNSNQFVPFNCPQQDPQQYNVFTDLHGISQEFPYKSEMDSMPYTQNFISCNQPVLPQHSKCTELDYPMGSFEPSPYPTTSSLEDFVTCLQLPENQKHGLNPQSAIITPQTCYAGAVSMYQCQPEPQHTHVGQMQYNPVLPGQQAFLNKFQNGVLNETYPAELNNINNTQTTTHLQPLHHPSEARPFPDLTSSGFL
H9c2 TAG inh: inhibitors of triacylglycerol accumulation, primary screen, cell-based, uHTS, fluorescence, H9c2; hit rate 0.66% among 230,000; H9c2 cells, Nile Red lipid (TAG) fluorescence; cells loaded with 200 µM oleic acid; inhibition, % at 12.5 µM;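 active = pattern-corrected inhibition of lipid staining of at least 50% with the nuclear-stain viability signal not falling by more than 50%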;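 also: 0% = DMSO wells and 100% = triacsin C control wells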
* hit, by the source's call; / = no result given. In the library only some 4.1% were active in any assay of this set; here they are far more common.

SMILES	Efflux pump mplx	Tb MetRS inh	SMARCA2 activ	AHR activator	H9c2 TAG inh
Cc1ncsc1CCSc1nc2ccccc2c(=O)n1C	-0.1	-1.8	2.4	96.0*	/
COc1ccccc1Nc1cc(C(=O)N2CCc3ccccc3C2)c2ccccc2n1	0.1	/	/	63.6*	/
CCN(CC)c1ccc(/C=N/Nc2nc3ccccc3[nH]2)c(O)c1	0.2	1.4	-0.1	51.1*	/
O=C(NC1CCCCC1)C(c1ccncc1)N(C(=O)c1ccco1)c1ccc(F)cc1 (centres undefined)	-0.1	-0.2	2.5	1.0	/
COc1cccc(CNS(=O)(=O)c2cc(Br)ccc2Br)c1OC	/	/	-2.2	/	/
NS(=O)(=O)c1cccc(NC(=O)Nc2ccccc2)c1	0.0	4.5	-4.1	7.5	5.6
O=C(NNC(=O)c1c(F)cccc1F)c1sccc1-n1cccc1	-0.2	-0.6	1.5	1.6	-4.8
Cc1cc(C)nc(NC(=O)c2cnc3sccn3c2=O)n1	-0.2	-0.2	-2.1	70.4*	-6.2
Cc1sc2nc(COC(=O)CNC(=O)c3ccccc3Cl)[nH]c(=O)c2c1C	/	/	-1.7	/	/
Cc1ccc(/C=N\NC(=O)c2csnn2)cc1	-0.2	-0.7	4.9	48.8*	-1.7
O=c1ccc2ccccc2c2ccccc12	/	-1.1	-7.7	/	/
COc1ccc(Cn2c(SCc3ccccc3C)nc3cc(OC)c(OC)cc3c2=N)cc1	0.0	-1.1	0.0	10.6	59.4*
CC(C)CNc1ccc2c(c1)OC[C@H](C)NS2(=O)=O	/	/	-2.0	/	/
COc1cc(/C=N/N=C2/C(=O)Nc3ccccc32)ccc1O	0.0	0.6	-1.1	19.7	-0.2
O=C(Nc1ccc(F)c(Cl)c1)Nc1csc2ccccc12	0.2	1.5	-4.6	72.7*	-14.3
COc1ccc(-n2c(Cc3cccn3C)nnc2SCC(=O)NCc2ccco2)cc1	-0.4	2.3	-1.1	66.2*	21.0
Cc1cccc(N/N=C2/COC(C)(C)CC2=O)c1	-0.1	0.3	7.9*	-4.5	-5.1
Nc1n[nH]c(-c2ccc(Br)cc2)c1Cl	0.0	0.1	0.9	61.7*	2.6
COc1ccc(-c2nn(-c3ccccc3)cc2/C=N/NC(=S)NC(C)C)cc1OC	-0.2	1.1	2.3	55.3*	/
CCOC(=O)[C@@]12CN(C(=O)OC(C)(C)C)CC=C1N(Cc1ccc(OC)cc1)C(=O)[C@H]2CC(=O)NCc1cccc2ccccc12	/	/	-3.4	/	/
COc1cccc(-c2sc3ccccc3c2-c2ccc(OCCN3CCCC3)cc2)c1	0.5	-0.3	0.1	0.4	14.5
O=C(NCc1ccccc1)[C@H]1CCCN1C(=O)[C@H]1CCCN1C(=O)c1cccc(Cl)c1	/	/	-1.7	/	/
Cc1cccc(NC(=O)c2ccccc2Br)n1	1.0	-0.7	2.9	62.0*	-25.9
Cc1nn(-c2ccccc2)c2sc(C(=O)N3CCN(Cc4ccccc4)CC3)cc12	/	/	-4.4	/	/
CCN1CCN(CCCNC(=O)C2CCN(c3nnc(-n4c(C)ccc4C)s3)CC2)CC1	0.1	0.0	-1.0	51.4*	19.4
SMILES	Efflux pump mplx	Tb MetRS inh	SMARCA2 activ	AHR activator	H9c2 TAG inh
COc1cccc(CCNC(=O)CCc2nc(-c3ccccc3F)no2)c1	/	/	0.1	/	/
COc1cc(SC)ccc1C(=O)NCCCn1ccnc1	0.0	-0.4	-1.2	58.8*	-12.8
O=C(NN1C(=O)/C(=C/C=C/c2ccco2)SC1=S)c1ccncc1	1.1*	0.4	3.1	-1.3	4.3
CN(C)C(=S)N=Nc1[nH]c2ccccc2c1O	0.2	/	5.4	63.9*	/
O=C(Nc1c(F)c(F)c(F)c(F)c1F)OC[C@@H]1CSCCS(=O)(=O)N1	/	/	2.6	/	/
CCOc1ccc(N=Nc2c(C)[nH]n(-c3ccccc3)c2=O)cc1	0.1	-2.3	-1.8	49.7*	27.8
Cc1cc(Br)ccc1NC(=O)c1ccco1	0.0	-0.2	-0.6	16.6	3.5
CCc1cc2c(Nc3ccc(O)cc3)nc(C)nc2s1	0.6	-0.3	-2.5	79.0*	/
CCc1ccccc1NC(=O)c1cc(C)nn1-c1ccccc1	/	/	-3.8	/	/
COc1ccccc1-c1nc2c3ccccc3nc(=S)n2[nH]1	0.0	-0.8	-0.9	67.6*	/
O=C1C(C=NCc2ccccn2)=C(O)c2ccccc21	-0.2	-0.5	6.9	60.3*	/
CCOC(=O)[C@]12CCCC=C1N(Cc1ccc(OC)cc1)C(=O)[C@@H]2CC(=O)NCc1ccc(OC)c(OC)c1	/	/	0.8	/	/
COc1cc2c3nnc(-c4ccc(F)cc4)c-3cn(Cc3ccccc3F)c2cc1OC	/	-0.9	1.7	/	-249.0
Cn1nc(-c2ccc(Cl)cc2)c2cc(C(=O)NCCCN3CCOCC3)sc21	-0.2	-0.6	/	55.5*	21.1
CN1CCN(c2ccccc2NC(=O)c2ccccc2F)CC1	-0.1	-0.5	-1.6	4.1	8.5
CCOC(=O)[C@@]12CN(C(=O)OC(C)(C)C)CC=C1N(Cc1ccc(OC)cc1)C(=O)[C@H]2CC(=O)NCc1ccccc1	/	/	-4.3	/	/
Cc1cccc(N(C(=O)c2snc(C(N)=O)c2N)C(C(=O)NCC2CCCO2)c2c[nH]c3ccccc23)c1 (centres undefined)	0.2	-0.5	-1.9	9.3	/
CCCCc1c(-c2ccccc2OC)ncn1Cc1ccc(OC)c(Cl)c1	/	/	-6.8	/	/
O=C1Nc2ccc(Br)cc2C1Cc1ccccc1F (centres undefined)	0.0	-0.3	-0.8	57.3*	/
O=C1CC2c3cc(-c4cc5ccccc5o4)ccc3CCN2C(=O)CN1Cc1ccccc1 (centres undefined)	/	/	-5.0	/	/
C#CCOCCOCCOCCNc1nc(N2CCN(C(=O)CCCCCCCCCCNC(=O)[C@H](CCCN=C(N)N)n3cc(C[C@@H](C)CC)nn3)CC2)nc(N2CCN(C(=O)CCCCCCCCCCNC(=O)[C@@H]([C@H](C)CC)n3cc(CCCCCN)nn3)CC2)n1	4.8*	/	/	-4.5	/
Cc1cc(C)cc(NC(=O)Nc2cccc(S(N)(=O)=O)c2)c1	0.0	0.4	-0.5	58.3*	-5.6
COCCC(=O)N1CCc2ccc(NC(=O)c3ccc(C(F)(F)F)cc3)cc2C1	0.0	-0.5	-2.1	72.4*	-15.7
Cc1cccc(CCNC(=O)C2CCCN(c3cnccn3)C2)c1 (centres undefined)	0.0	0.5	-2.2	73.4*	/
Cn1c(=N)n(CC(=O)c2ccc(F)cc2)c2ccccc21	0.1	-1.0	3.1	64.8*	/
COc1ccc(/C(C)=N/Nc2nc3ccccc3n3cnnc23)cc1OC	0.0	/	1.1	61.1*	/
Cc1ccc(-c2cccc3[nH]cc(C)c23)s1	/	/	-2.3	/	/
Cc1cc(C)cc(C(=O)OCCCN(C)C2CN(Cc3cn(Cc4ccccc4Cl)nn3)S(=O)(=O)C2)c1 (centres undefined)	/	/	-1.4	/	/
C=CCc1cccc(CNc2ccc(S(=O)(=O)Nc3nccnc3OC)cc2)c1O	-0.1	-0.6	3.5	1.6	/

Screens deposited in PubChem by several laboratories.
